A selection: hits, their analogues and other compounds. The true share with any hit is near 1.9%.
Runt-SMMHC FRET = inhibitors of human RUNX1 Runt domain binding to CBFb-SMMHC. Cerulean-Runt/Venus-CBFb-SMMHC FRET ratio 530/480, 1 h. 220,000 tested, 0.74% active. Q01196+Q13951. inhibition, % at 20 µM;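 active means mean inhibition across duplicate retests at 20 µM reaching about 50%, limit read from the data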;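 further: 0% = DMSO wells and 100% = wells with excess untagged CBFb-SMMHC; inhibitors lower the FRET ratio by blocking Runt binding to CBFb-SMMHC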
Hck Nef HTS = blocks Nef-activated human Hck kinase. P08631. Recombinant Hck-YEEI plus Nef, Z-Lyte FRET kinase assay. inhibition, % at 20 µM. 220,000 tested, 0.68% active. AID 463187;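 active means Hck-Nef kinase inhibition above about 50%, limit read from the data; inactive means inhibition below that limit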;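 further: 0% = DMSO with Hck plus Nef and 100% = Hck alone without Nef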
Target sequence (P08631 whole entry, looked up): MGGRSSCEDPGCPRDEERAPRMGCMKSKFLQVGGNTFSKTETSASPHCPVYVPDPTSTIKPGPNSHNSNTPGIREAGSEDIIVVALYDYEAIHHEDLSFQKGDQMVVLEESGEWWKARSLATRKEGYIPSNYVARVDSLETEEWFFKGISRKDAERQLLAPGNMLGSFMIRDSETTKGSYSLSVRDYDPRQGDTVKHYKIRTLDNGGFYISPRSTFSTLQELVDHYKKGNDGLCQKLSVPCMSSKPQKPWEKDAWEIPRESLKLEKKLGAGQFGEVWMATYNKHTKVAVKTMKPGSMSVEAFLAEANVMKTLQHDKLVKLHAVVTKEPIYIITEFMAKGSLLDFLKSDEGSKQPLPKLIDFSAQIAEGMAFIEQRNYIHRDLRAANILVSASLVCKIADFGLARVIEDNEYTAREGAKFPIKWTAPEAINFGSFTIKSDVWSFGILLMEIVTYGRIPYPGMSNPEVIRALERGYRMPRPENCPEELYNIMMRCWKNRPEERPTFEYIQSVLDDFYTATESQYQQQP
RanGTP-Impb inh = disruptors of Ran-importin-beta complex formation – biochemical, FRET, CFP-Ran, YFP-importin-beta, homogeneous, primary screen. cell-free CFP-Ran/YFP-importin-beta FRET ratio. inhibition, % (no concentration beside the values). 300,000 tested, 1.1% active;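 active means more than half of the replicate wells show a fall in the fluorescence ratio signal beyond about 16%, limit read from the data, passing the limit was not always enough; inconclusive means exactly half of the replicate wells pass the set limit; inactive means fewer than half of replicates pass the limit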;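 further: 0% = DMSO wells and 100% = Ran loaded with GDP instead of GTP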
Runt-CBFb FRET = Runt domain-CBFb interaction inhibition; Cerulean-Runt/Venus-CBFb FRET ratio 530/480, 1 h; Q01196+Q13951; 220,000 tested, 0.46% active; inhibition, % at 20 µM;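 active means inhibition over about 50% at 20 µM in the single-dose screen, limit read from the data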;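 further: 0% = DMSO wells and 100% = excess unlabeled CBFb competitor control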
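Assay system: Cerulean-Runt domain / Medium: Tris 50 mM pH 7.5, KCl, K2SO4, 0.01% BSA / Timing: protein complex preformed 1 h, compound exposure 1 h, room temperature, dark / Measured by: FRET, excitation 422 nm, emission at 530 and 480 nm / Evaluation: loss of energy transfer signal / Control set: 5 µM unlabeled CBFb as full-inhibition high control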
Numbers without * were called inactive; ? = inconclusive; . = not tested or not shown.

SMILES | Runt-SMMHC FRET | Hck Nef HTS | RanGTP-Impb inh | Runt-CBFb FRET
COC(CNC(=O)c1ccc2nc(-c3cccs3)c(-c3cccs3)nc2c1)OC | 16 | 5 | 43* | 21
CCOc1ccc(NC(=O)CN2C(=O)/C(=C3\SC(=S)N(C4CCS(=O)(=O)C4)C3=O)c3ccccc32)cc1 (stereo unspecified) | 3 | 74* | . | 18
CC(C)CC(NC(N)=O)C(=O)OCC(=O)N(Cc1ccccc1)Cc1ccccc1 (stereo unspecified) | 0 | -15 | . | -4
CNC(=O)/C(C#N)=C/c1c(N2CCN(c3ccccc3)CC2)nc2c(C)cccn2c1=O | . | . | 19* | .
CCOc1ccc(C2OC34CCCCC3C(C#N)(C#N)C2(C#N)C(=N)O4)cc1OC (stereo unspecified) | 25 | 4 | 45* | 25
CCOC(=O)C1=CN(CC2CCCO2)C=C(C(=O)OCC)C1c1ccccc1C(F)(F)F (stereo unspecified) | 91* | 12 | 5 | 109*
CN1CCc2c(sc(NC(=O)c3ccc(S(=O)(=O)N4CCCCCC4)cc3)c2C(N)=O)C1 | . | . | 58* | .
Cc1ccc(-c2noc(CN3CCC(C(N)=O)CC3)n2)cc1 | 3 | 3 | -2 | -1
Cc1ccccc1C(=O)NCCCNC(=O)c1ccco1 | . | . | 3 | .
O=C(O)CC(C(=O)O)N1C(=O)/C(=C/C=C/c2ccco2)SC1=S (stereo unspecified) | -2 | 71* | -5 | 39
O=C(NNC(=O)c1cccnc1)NC1CCCCC1 | 2 | 13 | -4 | -2
CCc1nc(SCc2ccc(OCC(C)C)cc2)n[nH]1 | . | . | -4 | .
CCOC(=O)/C(C#N)=C\C=C1C=CN(C)C=C1 | -86 | -2 | 51* | .
O=C(c1ccc2c(c1)N(Cc1cccc(Cl)c1)C(=O)c1ccccc1S2(=O)=O)N1CCN(c2ccccn2)CC1 | 0 | 19 | 1 | -3
CCCn1c(=NC(=O)c2ccc3c(c2)OCO3)c(C#N)cc2c(=O)n3cccc(C)c3nc21 | 67* | . | . | 125*
CC1CN(c2nc3ccccn3c(=O)c2/C=C(\C#N)C(=O)N2CCOCC2)CC(C)O1 (stereo unspecified) | -2 | 12 | 1 | -2
COc1ccc(NC(=O)CN(C)C(=O)CSCc2ccc(C)cc2)cc1 | . | . | -4 | .
Cc1cc(C)nc(NS(=O)(=O)c2ccc(N/C=C/C(=O)c3ccc(Cl)cc3)cc2)n1 | 25 | 11 | 5 | 12
COc1ccccc1NC(=O)CN1CCN(CC(=O)Nc2ccc(F)cc2)CC1 | -5 | -9 | . | 0
Cc1ccc(CNC(=O)c2cc3c(=O)n4ccccc4nc3n(Cc3ccco3)c2=N)cc1 | 39 | . | 78* | 88*
O=C(Cc1ccc(S(=O)(=O)N2CCOCC2)s1)Nc1ccccc1N1CCCC1 | . | . | 19* | .
CCc1ccc(-c2cn3nc(C)c(C)nc3n2)cc1 | 74 | 22 | 107* | .
CC(C)Cc1nnc(NC(=O)CCC(=O)N2CCN(c3ccccc3F)CC2)s1 | . | . | 154* | .
COCCCn1c(C(=O)Nc2ccc3c(c2)OCO3)cc2c(=O)n3ccccc3nc21 | . | . | -1 | .
Nc1c(-c2ccccc2)c(CN2CCOCC2)nn1-c1ccc(C(=O)O)cc1 | 1 | -3 | 32* | -1
SMILES | Runt-SMMHC FRET | Hck Nef HTS | RanGTP-Impb inh | Runt-CBFb FRET
CCOc1cc(-n2cnnn2)c(OCC)cc1NC(=O)c1cc2ccc(N(CC)CC)cc2oc1=O | . | 26 | . | .
c1ccc(-c2ccc(-c3ccccn3)s2)nc1 | 4 | -5 | 18* | -3
N#C/C(=C\c1c(Cl)cccc1Cl)c1nc2ccccc2o1 | 4 | 6 | -1 | 5
CCc1ccc(C2=NN(c3ccc(S(N)(=O)=O)cc3)C(c3ccc(F)cc3)C2)cc1 (stereo unspecified) | 41 | 74* | ? | 9
Cc1ccc(Nc2nc3ccccc3nc2-n2nc(C)cc2C)cc1 | 11 | 1 | 31* | 4
N#C[C@H]1[C@H](c2ccccc2)[C@](C#N)(C(=O)c2ccccc2)[C@@H]2C=Cc3ccccc3N21 | 7 | 6 | 47* | 5
C=C(C)CSc1nnc(-c2ccc(OC)cc2)n1N | -8 | -1 | 0 | 0
COc1ccc(CNC(=O)COC(=O)CC2CCCC2)cc1 | -5 | 4 | 3 | 0
CC(=O)NCCn1c(SCC(=O)NC2CCCCC2)nc2ccccc2c1=O | 0 | 0 | 18* | 1
COC(=O)c1cc(OC)nc2ccc(Br)cc12 | -2 | 13 | -4 | -1
O=C1c2ccccc2C(=O)N1CCc1nc2ccccc2c(=O)n1CCCn1ccnc1 | -2 | 0 | 25* | 0
CCCn1nc(NC(=O)c2ccco2)c2cc3cc(C)ccc3nc21 | 82* | -9 | 79* | 49
CC(=O)Nc1ccc(C(=O)CN2C(=O)CSC2=O)cc1 | . | . | 2 | .
CCOC(=O)c1ccc(Nc2nc(C(=O)OCC)nc3ccccc23)cc1 | -14 | 1 | 2 | -1
Cn1c2ccccc2c(=O)c2ccc(C#CC3(O)CCCCC3)cc21 | . | . | 165* | .
Cc1cc(NC(=O)CN2C(=O)c3ccccc3C2=O)no1 | -5 | 11 | 1 | 0
COc1ccc(Nc2nc3c(C)cccc3cc2C#N)c(OC)c1 | -76 | -1 | -4 | -32
COc1ccccc1NC(=O)CNC(=O)c1ccccc1 | 0 | 14 | 2 | 1
O=c1c2ccccc2n(CC(O)CN2CCOCC2)c2ccccc12 (stereo unspecified) | . | . | 79* | .
O=C(NCCCO)Nc1ccc2nc(-c3ccco3)c(-c3ccco3)nc2c1 | -321 | 2 | . | -250
N#C/C(=C\c1ccncc1)c1nc2ccccc2[nH]1 | -11 | -23 | 7 | 4
Cc1ccc(C(=O)/C=C/c2c[nH]c3ccccc23)cc1 | 5 | 1 | 54* | 10
Cc1cc(C)n(CCN(C)C(=O)C2CCC(=O)N(CCN3CCOCC3)C2)n1 (stereo unspecified) | . | . | -2 | .
O=S(=O)(CCN1CCSCC1)c1ccccc1 | 1 | 1 | 3 | 0
O=C(O)C1CCCCC1C(=O)Nc1ccc(S(=O)(=O)N2CCCC2)cc1 (stereo unspecified) | . | . | 3 | .
SMILES | Runt-SMMHC FRET | Hck Nef HTS | RanGTP-Impb inh | Runt-CBFb FRET
CCCCn1c(=O)nc2n(-c3ccccc3C)c3ccccc3cc-2c1=O | 82* | 33 | 130* | 4
CCCc1nc(SCC(=O)NNC(=O)c2ccc(OC)cc2)c2ccccc2n1 | -3 | 24 | 5 | -2
c1ccn2cc(-c3ccc4c(c3)OCO4)cc2c1 | 92* | 26 | -2 | 59*
COc1cccc(C2C(C#N)=C(C)NC3=C2C(=O)CC(C)(C)C3)c1 (stereo unspecified) | 55* | 18 | 2 | 17
CC(CNc1nc2ccccc2n2cnnc12)c1ccccc1 (stereo unspecified) | . | . | 7 | .
CCc1ccc(C2=CC(c3cc(Br)ccc3F)n3ncnc3N2)cc1 (stereo unspecified) | 75* | 0 | . | -1
O=S(=O)(Cc1noc(-c2ccccc2Cl)n1)c1ccccn1 | 1 | 13 | -1 | -1
COC(=O)c1c(C#N)c(N)nc2c1CCC2 | 62* | 12 | 66* | 96*
Cc1ccc(-c2csc3ncn(CC(=O)O)c(=O)c23)cc1C | . | . | -2 | .

Screening results deposited in PubChem BioAssay by several laboratories.
